Assays:
Histamine H3 receptor [1] = target: T1, Histamine H3 receptor (Homo sapiens, UniProt Q9Y5N1); assay: Displacement of [3H]NAMH from human H3R expressed in HEK293T cells incubated for 2 hrs by microbeta scintillation counting analysis; format: cell-based
In short: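 Homogenates of HEK293T cells transiently expressing hH3R or mH3R, harvested 48 h post-transfection, incubated with 2 nM [3H]NAMH and increasing unlabeled ligand in 50 mM Tris–HCl pH 7.4, 2 h at 25 °C. Rapid filtration over 0.5% PEI-coated GF/C filters, scintillation counting. One-site fit; IC50 converted to pKi by Cheng–Prusoff; three experiments in triplicate.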

Histamine H3 receptor [2] = target: T1, Histamine H3 receptor; assay: Agonist activity at human H3R expressed on HEK293T cells assessed as inhibition of forskolin-induced CRE-driven luciferase activity co-incubated with forskolin for 6 hrs and measured after 30 mins by CRE-luciferase reporter gene assay; format: functional
In short: (§1)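 HEK293T cells transiently transfected (PEI method) in suspension with receptor cDNA (1000 ng), CRE-luciferase (2500 ng) and empty pcDEF3; 50.000 cells/well on poly-L-lysine, grown 24 h. Stimulated with increasing ligand concentrations plus 1 μM forskolin, 37 °C, 5% CO2, 6 h. Luciferase reagent (ATP, D-luciferin) added, luminescence read after 30 min at 37 °C. Nonlinear regression; α relative to histamine; three experiments in triplicate.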

Histamine H3 receptor [3] = target: T1, Histamine H3 receptor; assay: Intrinsic activity at human H3R expressed on HEK293T cells assessed as activation of forskolin-induced CRE-driven luciferase activity co-incubated with forskolin for 6 hrs and measured after 30 mins by CRE-luciferase reporter gene assay relative to histamine; format: functional; in short: as §1
Histamine H3 receptor [4] = target: T1, Histamine H3 receptor; assay: Displacement of [3H]-N-alpha-methylhistamine from human histamine H3 receptor expressed in CHO cells incubated for 40 min by liquid scintillation counting analysis; format: cell-based
Histamine H3 receptor [5] = target: T1, Histamine H3 receptor; assay: Agonist activity at recombinant human H3R expressed on cells incubated for 60 mins by [35S]GTPgammaS binding assay; format: functional

T1 sequence (Q9Y5N1 whole entry): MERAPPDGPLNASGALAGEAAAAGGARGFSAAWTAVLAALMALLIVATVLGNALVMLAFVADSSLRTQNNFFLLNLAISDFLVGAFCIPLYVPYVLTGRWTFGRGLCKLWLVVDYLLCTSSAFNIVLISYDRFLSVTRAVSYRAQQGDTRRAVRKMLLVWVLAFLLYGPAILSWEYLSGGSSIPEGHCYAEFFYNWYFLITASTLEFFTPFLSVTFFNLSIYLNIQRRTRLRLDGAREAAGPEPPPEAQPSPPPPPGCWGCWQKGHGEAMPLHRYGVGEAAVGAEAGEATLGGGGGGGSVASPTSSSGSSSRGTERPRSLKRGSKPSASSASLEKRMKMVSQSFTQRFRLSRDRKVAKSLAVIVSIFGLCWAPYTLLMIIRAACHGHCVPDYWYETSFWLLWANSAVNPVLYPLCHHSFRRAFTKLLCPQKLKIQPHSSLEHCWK

Ki (Histamine H3 receptor [1]) [nM]	EC50 (Histamine H3 receptor [2]) [nM]	Intrinsic activity (Histamine H3 receptor [3])	Ki (Histamine H3 receptor [4]) [nM]	EC50 (Histamine H3 receptor [5]) [nM]	Compound
63.1	7.94	1.2			CCN(CC)C1CN(c2ccnc(N)n2)C1
39.8	3.16	1.2			CC(C)NC1CN(c2ccnc(N)n2)C1
79.4	31.6	0.9			CCc1cc(N2CC(N)C2)nc(N)n1
15.8	0.794	1.2			CCCCNC1CN(c2ccnc(N)n2)C1
79.4	12.6	1			CCNC1CN(c2cc(C)nc(N)n2)C1
200	79.4	0.7			CC(C)c1cc(N2CC(N)C2)nc(N)n1
100	12.6	0.7			CNC1CN(c2cc(C(C)C)nc(N)n2)C1
6.31	1.26	1.1			CNC1CN(c2ccnc(N)n2)C1
			50.1	126	CCCCC(=O)O[C@H]1C[C@@H]2C[C@H]3[C@](NC)(CN2[C@@H](C)C1)C[C@]1(C(=O)Nc2c(C(=O)[C@H]4OC4(C)C)cccc21)[C@]3(C)C=O
39.8	7.94	1.3			Nc1nccc(N2CC(N3CCCC3)C2)n1
39.8	5.01	1.1			CC(C)CNC1CN(c2ccnc(N)n2)C1
251	63.1	0.8			CCc1cc(N2CC(N(C)C)C2)nc(N)n1

Reference: ChEMBL document CHEMBL4354817, “4-(3-Aminoazetidin-1-yl)pyrimidin-2-amines as High-Affinity Non-imidazole Histamine H3 Receptor Agonists with in Vivo Central Nervous System Activity” (J Med Chem, 2019)
